Data reported in ChEMBL document CHEMBL1123481, “Structure-activity relationships of (arylalkyl)imidazole anticonvulsants: comparison of the (fluorenylalkyl)imidazoles with nafimidone and denzimol” (J Med Chem, 1986).

What was measured:
Mus musculus [1] = organism: Mus musculus; experiment: Compound was tested for time to peak anticonvulsant effect (TPE); assay type: functional
Summary of the method: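 Time to peak effect after oral dosing in 5% acacia/water was estimated by testing mice at 0.5, 1, 2, 3 and 4 h posttreatment in the MES and horizontal screen tests.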

Mus musculus [2] = experiment: Effective dose in mice by horizontal screen assay (administered orally); assay type: functional; details: po
Summary of the method: (§1)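 Fasted, pre-trained male CF1 mice (20–25 g) were dosed orally across a range of doses, given as a suspension in 5% acacia/water. Each mouse was placed on a 13 cm square wire screen, and the screen was rotated 180°. The score was return to the top within 1 min. Time of peak effect was scanned at 0.5–4 h. Each compound was then retested at that time with at least 4 doses and 12 mice per dose.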

Mus musculus [3] = experiment: Effective dose in mice by pentylenetetrazole assay (administered subcutaneously); No effect at highest dose of 400 mg/kg; assay type: functional, organism-based; parameters: dose 400 mg/kg
Summary of the method: (§2)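 Test compound was given orally to mice. At its previously determined time of peak effect, pentylenetetrazole (110 mg/kg in water, 10 mL/kg) was injected sc into the neck skin fold. Mice were watched for 15 min for presence or absence of a clonic seizure. Where protection was bell-shaped, the value is the dose giving maximum protection.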

Mus musculus [4] = experiment: Effective dose in mice by horizontal screen assay (administered orally); No effect at highest dose of 400 mg/kg; assay type: functional, organism-based; parameters: dose 400 mg/kg; summary of the method: as §1
Mus musculus [5] = experiment: Effective dose in mice by maximal electroshock assay, administered orally; assay type: functional; details: po
Summary of the method: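 Mice were dosed orally across a range of doses, given in 5% acacia/water. Time of peak effect was found by shocking at 0.5, 1, 2, 3 and 4 h. Corneal electroshock was 40 mA, 0.1 s, ac. Each compound was retested at peak time with at least four doses and 12 mice per dose. The ED50 for prevention of tonic-extensor convulsion was calculated by Litchfield–Wilcoxon; 95% confidence limits are given.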

Mus musculus [6] = experiment: Effective dose in mice by pentylenetetrazole assay (administered subcutaneously); assay type: functional; details: sc; summary of the method: as §2
Mus musculus [7] = organism: Mus musculus; experiment: Potentiation of hexobarbital-induced sleeping time in mice; assay type: functional
Summary of the method: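 Groups of 10 fasted mice received compound orally at 10 mg/kg in 5% acacia/water (10 mL/kg). At the compound's time of peak effect they were given hexobarbital 100 mg/kg ip, solubilized with stoichiometric NaOH. Sleeping time, measured as loss of righting reflex, was recorded to the nearest minute. Values are mean ± SEM.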

SMILES | TPE (Mus musculus [1]) | ED50 (Mus musculus [2]) | ED50 (Mus musculus [3]) | ED50 (Mus musculus [4]) | ED50 (Mus musculus [5]) | ED50 (Mus musculus [6]) | ST (Mus musculus [7])
c1ccc2c(c1)Cc1cc(C3(Cn4ccnc4)OCCCO3)ccc1-2 | 1 h | > 400 mg/kg | No effect |  |  |  | 
O=C(Cn1ccnc1)c1ccc2c(c1)Cc1cc(Br)ccc1-2 | 2 h |  | No effect | No effect |  |  | 
O=C(Cn1ccnc1)c1cccc2c1Cc1ccccc1-2 | 2 h | > 100 mg/kg |  |  | 19 mg/kg | > 200 mg/kg | 
CC(C)c1ccc2c(c1)Cc1cc(C(=O)Cn3ccnc3)ccc1-2 | 2 h |  | No effect | No effect | 190 mg/kg |  | 
c1ccc2c(c1)Cc1cc(CCn3ccnc3)ccc1-2 | 2 h | > 100 mg/kg |  |  | 17.8 mg/kg | > 200 mg/kg | 
O=C(Cn1ccnc1)c1cccc2c1-c1ccccc1C2 | 1 h | > 400 mg/kg |  |  |  | 400 mg/kg | 
OC(CCn1ccnc1)c1ccc2c(c1)Cc1ccccc1-2 (configuration not stated) | 1 h | > 400 mg/kg | No effect |  |  |  | 75 min
CCc1ccc2c(c1)Cc1cc(C(=O)Cn3ccnc3)ccc1-2.Cl | 1 h |  |  | No effect | 240 mg/kg | > 400 mg/kg | 
O=C(OC(Cn1ccnc1)c1ccc2c(c1)Cc1ccccc1-2)c1ccccc1 (configuration not stated) | 1 h |  |  | No effect |  | > 400 mg/kg | 
O=C(CCn1ccnc1)c1ccc2c(c1)Cc1ccccc1-2 | 1 h | > 200 mg/kg |  |  |  | > 100 mg/kg | 
CC1COC(Cn2ccnc2)(c2ccc3c(c2)Cc2ccccc2-3)O1 (configuration not stated) | 2 h | > 400 mg/kg |  |  |  | > 200 mg/kg | 
c1ccc2c(c1)Cc1cc(C3(CCn4ccnc4)OCCO3)ccc1-2 | 1 h |  |  | No effect |  | > 400 mg/kg | 
O=C(Cn1ccnc1)c1csc2ccccc12 | 1 h |  |  | No effect | 59 mg/kg | > 400 mg/kg | 
CCC(C(=O)c1ccc2c(c1)Cc1ccccc1-2)n1ccnc1 (configuration not stated) | 1 h |  |  | No effect |  | > 400 mg/kg | 
Cc1cn(CC(=O)c2ccc3c(c2)Cc2ccccc2-3)cn1 | 1 h | > 400 mg/kg | No effect |  |  |  | 
O=C(Cn1ccnc1)c1cc2ccccc2s1 | 1 h | > 400 mg/kg |  |  | 86 mg/kg | > 400 mg/kg | 
CC(C(=O)c1ccc2c(c1)Cc1ccccc1-2)n1ccnc1 (configuration not stated) | 1.5 h | > 400 mg/kg |  |  |  | 260 mg/kg | 103 min
c1ccc2c(c1)Cc1cc(C3(Cn4ccnc4)SCCS3)ccc1-2 | 2 h | > 400 mg/kg |  |  |  | > 400 mg/kg | 
CC1(C)c2ccccc2-c2ccc(C(=O)Cn3ccnc3)cc21 | 1 h | > 400 mg/kg |  |  |  | > 400 mg/kg | 
c1ccc2cc(CCn3ccnc3)ccc2c1 | 1 h | > 200 mg/kg |  |  | 51 mg/kg | > 200 mg/kg | 
Cc1nccn1CC(=O)c1ccc2c(c1)Cc1ccccc1-2 | 1 h | > 400 mg/kg |  |  |  |  | 
Cc1ccc2c(c1)Cc1cc(C(=O)Cn3ccnc3)ccc1-2 | 2 h |  | No effect | No effect |  |  | 
O=C(Cn1ccnc1)c1ccc2c(c1)-c1ccccc1CC2 | 1 h |  |  | No effect | 71 mg/kg | > 400 mg/kg | 
CCc1nccn1CC(=O)c1ccc2c(c1)Cc1ccccc1-2 | 2 h | > 400 mg/kg |  |  | 190 mg/kg | > 400 mg/kg | 
